Source: PubChem
Mdm2-MdmX inh: inhibitors of human Mdm2/MdmX interaction; 330,000 tested, 3% active; inhibition, % at 8 µM; O15151+Q00987; SaOS-2 split-luciferase Mdm2/MdmX complementation, luminescence;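 active means inhibition of at least 50% at 8 µM in the primary screen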
UPR XBP1 act: activators of adaptive arm of unfolded protein response (XBP1). AID 463104. activation, % at 20 µM. CHO-XBP1 luciferase reporter, IRE1-XBP1 UPR activation, luminescence; percent of tunicamycin response, DMSO as zero. 330,000 tested, 0.33% active;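 active means versus positive control, 20 µM dose yields 30% or more activation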;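 further: 100% = tunicamycin at 10 µg/mL and 0% = DMSO only wells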
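Material: IRE1-XBP1 luciferase reporter CHO line / Quantity: one thousand reporter cells per well / Buffer or medium: F12 with 10% serum / Compound: 20 µM single concentration, DMSO 1% / Times: 6 h treatment, 37 °C / Detection: Steady-Glo luciferase glow luminescence, 10 min after reagent addition / Benchmarks: tunicamycin high, DMSO low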
ABHD5 PLIN5 PPI: blocks binding of human ABHD5 to perilipin-5; inhibition, % at 4 µM; 360,000 tested, 0.78% active; Split G. princeps luciferase complementation, luminescence, 4 h;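 active means inhibition above the mean inhibition across every tested compound plus 3 SD, cut at about 22% in these data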;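 further: 0% = DMSO only wells and the 100% control is not disclosed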
Target sequence (Q00G26 whole entry, looked up): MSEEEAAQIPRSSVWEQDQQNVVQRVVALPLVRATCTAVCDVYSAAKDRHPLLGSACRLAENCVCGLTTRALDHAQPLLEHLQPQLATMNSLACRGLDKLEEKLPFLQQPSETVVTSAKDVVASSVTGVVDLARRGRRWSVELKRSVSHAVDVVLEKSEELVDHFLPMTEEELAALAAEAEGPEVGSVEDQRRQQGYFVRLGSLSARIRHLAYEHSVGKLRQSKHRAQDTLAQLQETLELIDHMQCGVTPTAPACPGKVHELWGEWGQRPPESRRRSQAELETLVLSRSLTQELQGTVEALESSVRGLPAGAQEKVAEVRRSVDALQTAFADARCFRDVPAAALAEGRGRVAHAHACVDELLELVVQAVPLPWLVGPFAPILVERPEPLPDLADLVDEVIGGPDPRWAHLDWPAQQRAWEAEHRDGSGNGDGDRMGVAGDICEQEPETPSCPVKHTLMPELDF
Target sequence (Q8WTS1 whole entry, looked up): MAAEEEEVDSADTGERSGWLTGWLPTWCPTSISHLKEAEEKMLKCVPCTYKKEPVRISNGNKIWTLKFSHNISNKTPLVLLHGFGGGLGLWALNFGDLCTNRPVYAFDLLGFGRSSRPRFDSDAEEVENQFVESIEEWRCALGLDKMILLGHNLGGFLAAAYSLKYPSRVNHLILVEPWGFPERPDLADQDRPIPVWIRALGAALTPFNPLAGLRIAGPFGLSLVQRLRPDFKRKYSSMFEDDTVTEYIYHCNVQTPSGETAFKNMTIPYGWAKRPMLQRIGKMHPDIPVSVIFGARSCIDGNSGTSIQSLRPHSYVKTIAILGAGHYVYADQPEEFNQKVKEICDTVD
UPR CHOP act: apoptotic UPR (CHOP) activation; CHO-CHOP luciferase reporter, luminescence; percent of tunicamycin response over DMSO baseline; 330,000 tested, 0.34% active; activation, % at 10 µM;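 active means at 10 µM dose, activation of 40% or more, normalized to positive control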;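 further: 100% = tunicamycin at 10 µg/mL and 0% = DMSO alone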
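Test system: CHO CHOP reporter cells. Input: 500 CHO-CHOP cells per well. Medium: F12 with 10% FBS. Technique: luciferase luminescence. Measure: percent activation relative to tunicamycin control. Dosing: 10 µM compound, 0.5% DMSO. Timing: 16-18 h cell attachment, then 6 h compound exposure, 37 °C.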
Granule exo inh: blocks lytic granule exocytosis | 360,000 tested, 0.66% active | inhibition, % at 10 µM | AID 651702 | TALL-104 LAMP-1 surface exposure, flow cytometry; cells stimulated with thapsigargin and PMA;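 active means inhibition above about 55%, limit read from the data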
Mdm2-MdmX conf: human Mdm2/MdmX binding inhibition, confirmed; luminescent assay; inhibition, % at 8 µM; 10,000 tested, 55% active; AID 489028; shares compounds with Mdm2-MdmX inh; in the data active means inhibition above about 40%
FLuc counter: full-length luciferase inhibition in Mdm2/MdmX counter-screen; AID 504607; inhibition, % at 8 µM; 6,200 tested, 77% active; SaOS-2 full-length luciferase counterscreen, luminescence; shares compounds with Mdm2-MdmX inh;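 active means mean inhibition at 8 µM reaching about 37%, which flags the compound as non-specific, limit read from the data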;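 further: p53-null SaOS-2 cells with luciferase driven by a doxycycline-inducible promoter; compound on cells about two nights before reading with doxycycline added after day one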
* hit, by the source's call; . = no result shown. The list is not random: actives were taken first. Their share in the collection is about 4%.

SMILES	Mdm2-MdmX inh	UPR XBP1 act	ABHD5 PLIN5 PPI	UPR CHOP act	Granule exo inh	Mdm2-MdmX conf	FLuc counter
Cc1ccccc1NC(=O)C1CCCN1C(=O)NC1CCCCC1 (stereo not given)	4.8	-1.2	4.7	-1.7	4.0	.	.
Cc1ccc(CSc2ncnc3ccccc23)cc1	17.4	2.3	-2.9	2.3	1.7	.	.
CC[C@]12c3[nH]c4cc(CCC(=O)N(C)C)ccc4c3CCN1C(=O)[C@@H](CC(=O)NC/C=C(\C)CCC=C(C)C)C[C@@H]2C(=O)N1CCN(C(=O)c2ccco2)CC1	92.9*	5.5	7.4	3.4	4.3	59.3*	58.9*
O=C(O)c1ccccc1C(=O)c1ccc(-c2ccccc2)cc1	-47.1	6.7	0.2	-1.0	-1.2	.	.
CCCC(=O)Nc1ccccc1Sc1ncnc2scc(-c3ccccc3)c12	20.3	-0.9	-9.3	-0.7	-0.7	.	.
O=C(C(=O)N1CCN(c2cccc(Cl)c2)CC1)N1CCCCC1	2.7	0.4	0.1	-1.8	-2.8	.	.
CC(=O)CSc1ccc(-c2nc3ccccc3[nH]2)cn1	-93.0	-7.0	-6.8	1.0	-0.6	.	.
CCOc1ccc(NS(=O)(=O)c2ccc(-c3cnc(C4CC4)o3)cc2)cc1	57.1*	-2.6	1.3	-1.0	23.4	56.7*	51.5*
COc1cc(NC(=O)CSc2nc(C3CC3)nc3ccccc23)cc(OC)c1	53.6*	7.5	0.7	-0.2	-5.2	-19.1	.
COc1ccc(C(=O)NC(=S)NNC(=O)c2ccc3ccccc3n2)cc1	55.7*	-0.9	-8.5	0.7	-6.5	33.0	52.1*
O=C(Nc1ccc(Cl)cc1C(=O)NCc1cccnc1)c1ccc(Cl)cc1Cl	19.7	-0.1	-1.6	0.5	4.6	.	.
O=S(=O)(Nc1cccc2ccccc12)c1cccs1	21.4	2.4	1.6	1.4	3.7	.	.
CCN1CCN(c2ccc(S(=O)(=O)N3CCCCC3)cc2NC(=O)c2ccc([N+](=O)[O-])s2)CC1	70.5*	-2.0	-10.2	2.2	6.6	58.7*	82.0*
CC(C)C(=O)Nc1ccc(C(=O)N/N=C/c2cc(Br)cc(Br)c2O)cc1	66.2*	6.4	-1.8	-1.8	-0.4	22.3	.
Cc1ccc(S(=O)(=O)CCC(=O)Nc2nc(-c3cccnc3)cs2)cc1	58.5*	1.3	10.7	-0.1	-4.5	35.8	66.3*
O=C1[C@@H](Oc2ccccc2)[C@@H](c2ccccc2)N1c1cccnc1	.	.	0.2	.	-1.6	.	.
CCOC(=O)c1c(-c2ccc(C)o2)csc1NC(=S)NC(=O)c1ccc(F)cc1	21.5	-4.6	10.0	1.6	10.8	.	.
N=c1c(-c2nc3ccccc3[nH]2)cc(C(=O)c2cccs2)nn1-c1ccc(Cl)cc1	62.8*	1.0	.	2.4	.	29.9	.
O=C(Nc1ccc(Br)c(C(F)(F)F)c1)c1ccccc1	-10.8	-0.4	-15.2	4.1	8.0	.	.
Cc1c(C(=O)NCc2ccc3c(c2)OCO3)oc2ccc(S(=O)(=O)N3CCCCCC3)cc12	26.5	-0.2	-6.4	3.6	1.4	.	.
c1cncc(C2Nc3ccccc3-c3nc4ccccc4n32)c1 (stereo not given)	52.7*	0.7	4.9	3.0	24.1	51.7*	63.5*
CCOC(=O)c1sc2nc(SC)nc(-c3ccc(Cl)cc3)c2c1N	59.6*	10.2	-0.8	4.4	-0.9	13.1	.
Cc1cc(C(=O)CSc2ccc(F)cc2)cc(C)c1OC(=S)N(C)C	58.4*	-9.2	0.3	-4.8	4.4	84.0*	107.0*
O=c1cnc2ccccc2n1Cc1ccc(Br)cc1	29.9	0.8	-1.7	7.1	-2.1	.	.
CN(C)CCN=Cc1c(O)n(Cc2ccccc2)c(=O)c2ccccc12	8.6	1.4	3.4	1.2	3.9	.	.
SMILES	Mdm2-MdmX inh	UPR XBP1 act	ABHD5 PLIN5 PPI	UPR CHOP act	Granule exo inh	Mdm2-MdmX conf	FLuc counter
COc1ccc(CCNC(=O)C(=O)NCC2OCCN2S(=O)(=O)c2cc(F)ccc2F)cc1 (stereo not given)	-6.8	-1.6	-3.2	2.2	0.9	.	.
c1cc(C2CCCCC2)ccc1Oc1nc(N2CCOCC2)nc(N2CCOCC2)n1	62.7*	-0.8	4.7	7.5	0.7	16.9	.
CCOc1ccccc1N=Cc1c(O)n(C)c(=O)n(C)c1=O	16.8	2.6	3.1	1.1	6.9	.	.
N/C(=N\OC(=O)Nc1ccccc1)c1cccc(C(F)(F)F)c1	-22.4	0.4	6.4	4.0	4.5	.	.
Cc1nn(CC(=O)Nc2cccc(Cl)c2)c(=O)c2cc(-c3ccccc3)nn12	55.6*	-0.3	-3.9	-0.9	0.2	12.0	.
COc1ccc(-c2nc(NC(=O)c3cc(C(C)(C)C)nn3C)sc2C)cc1	60.7*	8.4	-15.2	6.8	2.0	32.1	.
O=C(Nc1cccc(S(=O)(=O)NC2=NCCC2)c1)c1cnc(Cl)c(Cl)c1	15.1	-2.0	-1.7	-0.2	4.7	.	.
O=C(CNCCC1=CCCCC1)Nc1ccccc1N1CCCCC1	-11.1	1.2	0.6	1.4	2.6	.	.
CN(C)C(=O)CCc1ccc2c3c([nH]c2c1)[C@]1(CCC2CCCC2)[C@@H](C(=O)N2CCOCC2)C[C@H](CC(=O)NCC24CC5CC(CC(C5)C2)C4)C(=O)N1CC3	70.0*	12.7	-13.3	6.4	2.2	63.2*	43.9*
O=C(Nc1cccc2ccccc12)NC1Cc2ccccc2C1	78.8*	0.8	-6.2	0.4	-19.6	3.4	.
CSc1nc(N)nc2c1ncn2CC(=O)NCc1ccccc1	-14.7	0.6	2.1	-1.8	-3.4	.	.
Cc1cc(NC(=O)c2ccc(F)cc2F)n(-c2nc3ccccc3[nH]2)n1	65.8*	3.4	-0.4	5.0	0.9	39.8	29.6
CCOC(=O)c1ccccc1NC(=O)c1cn(-c2ccc(C)c(C)c2)c(=O)c2ccccc12	69.1*	0.2	-4.5	3.3	-1.3	29.1	.
Cc1ccc(NC(=O)COc2coc(CN3CCc4ccccc43)cc2=O)cc1Cl	61.8*	-1.8	-7.8	-0.8	30.5	16.8	.
Fc1ccc(-c2nnc(NC3=NCCCCC3)o2)cc1	54.5*	-10.5	-6.8	-8.0	-1.2	49.5*	54.6*
